Assay type in all cases: ADME, cell-based
Common to all, as to settings: human

Data set [1] relates to Caco-2. Briefly: Ratio of permeability from basolateral to apical over apical to basolateral side of the Caco-2 cell membrane in presence of 20 uM cyclosporin A. The method in brief:
(§1)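 Caco-2 monolayers (passages 30-39) were grown 21-28 days on polyester Transwell membranes, with batch integrity checked by [14C]-mannitol flux. Bidirectional transport (n = 3) was run at 37 °C with shaking, using peptide at 20 µM final in HBSS pH 7.4 with 0.4% DMSO and inhibitor in HBSS. Sampling continued up to 160 min, with LC-MS-MS quantitation. Papp BL-to-AP/AP-to-BL ratio.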

The test system of data set [2] is Caco-2. Briefly: Ratio of permeability from basolateral to apical over apical to basolateral side of the Caco-2 cell membrane in presence of 10 uM GF 120918. The method in brief: as §1
The subject of data set [3] is Caco-2. Briefly: Ratio of permeability from basolateral to apical over apical to basolateral side of the Caco-2 cell membrane in presence of 50 uM MK 571. The method in brief:
as §1

Data set [4] concerns Caco-2. Briefly: Ratio of permeability from basolateral to apical over apical to basolateral side of the Caco-2 cell membrane in presence of 2 uM GF 120918. The method in brief:
as §1

As for `CC(C)C[C@@H]1NC(=O)[C@H](Cc2ccccc2)NC(=O)CNC(=O)[C@H](C)NC(=O)[C@H](Cc2ccc(O)cc2)NC(=O)/C=C\c2ccccc2OCOC1=O`, the results for the Ratio in data set [1] and in data set [2] were 12 and 1.9, respectively.

Regarding `CC(=O)N[C@@H](Cc1ccc(O)cc1)C(=O)N[C@@H](C)C(=O)NCC(=O)N[C@@H](Cc1ccccc1)C(=O)N[C@H](CC(C)C)C(N)=O`, the Ratio in data set [3] was determined as 3.8; in data set [1], 1.2; in data set [2] it was 1.

On to `CC(=O)N[C@@H](Cc1ccc(O)cc1)C(=O)N[C@H](C)C(=O)NCC(=O)N[C@@H](Cc1ccccc1)C(=O)N[C@@H](CC(C)C)C(N)=O`, for which the Ratio in data set [3] amounted to 1.1; in data set [1], 2.4; in data set [2] it was 1.1.

In the case of `CC(C)C[C@H]1NC(=O)[C@H](Cc2ccccc2)NC(=O)CNC(=O)[C@H](C)NC(=O)[C@H](Cc2ccc(O)cc2)NC(=O)/C=C\c2ccccc2OCOC1=O`, the Ratio in data set [1] came to 6.1; in data set [4], 5.4; in data set [2], 2.1.

Take `CC(C)C[C@H]1NC(=O)[C@H](Cc2ccccc2)NC(=O)CNC(=O)[C@@H](C)NC(=O)[C@H](Cc2ccc(O)cc2)NC(=O)/C=C\c2ccccc2OCOC1=O`: the Ratio in data set [3] turned out to be 4.9; in data set [4], 13; in data set [2] it was 2.8.

With `CC(C)C[C@@H]1NC(=O)[C@H](Cc2ccccc2)NC(=O)CNC(=O)[C@@H](C)NC(=O)[C@H](Cc2ccc(O)cc2)NC(=O)/C=C\c2ccccc2OCOC1=O`, the Ratio in data set [3] is listed as 2.8; in data set [1], 14; in data set [4], 5; in data set [2] it was 2.3.

(Values after ChEMBL document CHEMBL1149457, “Effects of amino acid chirality and the chemical linker on the cell permeation characteristics of cyclic prodrugs of opioid peptides” (J Med Chem, 2006).)
